HKDC1 inh – inhibitors of human hexokinase HKDC1 | recombinant HKDC1, G6PDH/diaphorase resazurin coupled fluorescence | Q2TB90 | 340,000 compounds, 0.16% hits | AID 493160 | inhibition, % at 20 µM;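 active means inhibition above about 35% when tested at 20 µM, limit read from the data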;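 further: plate controls were DMSO wells with enzyme for no effect and DMSO wells lacking enzyme for full effect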
Target sequence (Q2TB90 whole entry, looked up): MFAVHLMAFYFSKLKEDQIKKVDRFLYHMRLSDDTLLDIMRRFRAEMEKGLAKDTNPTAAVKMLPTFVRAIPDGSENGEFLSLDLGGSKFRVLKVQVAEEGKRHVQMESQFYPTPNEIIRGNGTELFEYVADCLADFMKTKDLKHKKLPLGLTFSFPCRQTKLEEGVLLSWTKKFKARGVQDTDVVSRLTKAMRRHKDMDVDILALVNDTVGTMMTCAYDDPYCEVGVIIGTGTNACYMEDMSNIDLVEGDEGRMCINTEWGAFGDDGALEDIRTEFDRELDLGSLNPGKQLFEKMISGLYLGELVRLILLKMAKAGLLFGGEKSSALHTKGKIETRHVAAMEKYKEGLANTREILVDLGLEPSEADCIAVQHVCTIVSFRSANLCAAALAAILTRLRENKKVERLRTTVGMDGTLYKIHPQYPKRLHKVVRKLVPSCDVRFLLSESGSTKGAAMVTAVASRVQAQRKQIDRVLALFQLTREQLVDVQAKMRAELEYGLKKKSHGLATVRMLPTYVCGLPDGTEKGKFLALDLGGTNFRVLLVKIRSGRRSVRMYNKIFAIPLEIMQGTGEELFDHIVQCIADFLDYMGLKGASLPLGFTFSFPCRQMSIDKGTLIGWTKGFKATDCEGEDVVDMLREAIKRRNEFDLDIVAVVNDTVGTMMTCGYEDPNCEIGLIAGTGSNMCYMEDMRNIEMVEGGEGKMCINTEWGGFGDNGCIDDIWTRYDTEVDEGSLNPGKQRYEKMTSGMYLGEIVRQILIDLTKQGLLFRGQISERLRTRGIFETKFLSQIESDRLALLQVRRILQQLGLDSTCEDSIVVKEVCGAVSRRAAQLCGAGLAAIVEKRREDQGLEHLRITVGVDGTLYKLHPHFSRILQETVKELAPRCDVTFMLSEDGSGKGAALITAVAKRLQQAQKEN
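Assay system: recombinant HKDC1 hexokinase; detection: coupled resazurin fluorescence, excitation 525 nm, emission 613 nm; benchmarks: DMSO-plus-enzyme-mix negative control, buffer-substituted positive control; compound dosing: single 20 µM dose; schedule: 90 min at room temperature in dark; also added: glucose plus 1 mM ATP as hexokinase substrates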
PERK inh – blocks human PERK kinase; 220,000 compounds, 0.17% hits; inhibition, % at 5.6 µM; CHO PERK-DD fusion, SEAP luminescence translation reporter; Q9NZJ5;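 active means inhibition above the mean inhibition of all tested compounds plus 3 SD, set separately per screening campaign, cut at about 2.9% in these data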;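 further: PERK kinase domain activated by AP20187 dimerizer at 100 nM; 0% = DMSO with dimerizer and 100% = rapamycin at 8.4 µM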
HSV augment – increases HSV replication in cells | maximum fold increase | 220,000 compounds, 0.005% hits | HSV replication augmentation in cells, fold increase; in the data active means maximum fold increase above about 1.5; tested in PC3 cells
Autophagy mod – autophagy modulation, high-content screen | MEF GFP-LC3 puncta imaging; test concentration mostly 10 µM | calls only at 10 µM (by protocol) | 190,000 compounds, 0.98% hits;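 active means percentage of spot-positive cells more than 3 SD above its plate mean, without a fluorescence outlier flag or 80% toxicity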;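 further: spot-positive cell cutoff set from DMSO-treated cells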
Tb hexokinase – blocks Trypanosoma brucei hexokinase 1 activity | recombinant TbHK1, G6PDH-coupled NADH A340 | inhibition, % at 10 µM | 220,000 compounds, 0.11% hits | AID 1430;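 active means inhibition of 50% or more in the single-dose primary screen; inactive means inhibition below 50%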
Dynein transport – blocks dynein driven cargo transport along microtubules; 3617.4 mouse cells, GR-EGFP nuclear translocation imaging; test concentration mostly 20 µM; stimulated with dexamethasone, 1 µM; hits give low values; 220,000 compounds, 0.47% hits; z-score, hits read low; AID 1381;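 active means plate z-score of nuclear minus cytoplasmic receptor signal below a set negative limit, without overly bright fluorescence or cell loss, cut at about -3.5 in these data, passing the limit was not always enough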;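 further: z-score of nuclear minus cytoplasmic ring GR-EGFP intensity difference per well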
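medium = tetracycline-free induction medium containing charcoal-stripped FBS | also added = 1.0 µM final dexamethasone stimulus | schedule = 48 h induction, 1 h compound, 30 min dex at 37 °C | technique = fixed, Hoechst-stained cells imaged at 10x for EGFP | measure = GR-EGFP nuclear translocation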
The depositor's hits bear a star. Sampled rows, rich in hits. Any-hit rate of the full collection: about 1.2%.

How did COc1ccc2[nH]c3c(c2c1)CCNC3C1CC=C(C)CC1 (configuration not stated) do in these assays?
HKDC1 inh: -10; PERK inh: 0; HSV augment: inactive; Autophagy mod: active; Tb hexokinase: 10; Dynein transport: -0.089

Results for Cc1cccc(C(=O)N/C(=C\c2ccco2)C(=O)N2CCCC2)c1 ?
HKDC1 inh: -6

What do the screens show for `CC(=O)c1ccc(S(=O)(=O)N2CCN(CC#N)CC2)cc1`?
HKDC1 inh: 0; PERK inh: 4.5*; HSV augment: inactive; Tb hexokinase: -7; Dynein transport: 0.41

Results for NC(=O)COc1ccc(/C=N\NC(=O)CC(=O)NCCc2ccccc2)cc1 ?
HKDC1 inh: 1

What do the screens show for `CC(C)n1nnnc1-c1cccc(Cl)c1`?
HKDC1 inh: -9; PERK inh: 1; HSV augment: inactive; Autophagy mod: inactive; Tb hexokinase: 3; Dynein transport: -0.6

Results for Cc1oc2c(cc(NS(=O)(=O)c3ccc(F)cc3)c3ccccc32)c1C(=O)O ?
HKDC1 inh: 13

Results for COc1ccc(Cn2c(=O)[nH]c3cc(C(=O)NC4CCCC4)ccc3c2=O)cc1 ?
HKDC1 inh: 0; PERK inh: -1; HSV augment: inactive; Autophagy mod: active; Tb hexokinase: 8; Dynein transport: -0.22

Results for CCOCC(=O)Nc1ccc(OCc2ccccc2)cc1 ?
HKDC1 inh: -5; PERK inh: 0; HSV augment: inactive; Autophagy mod: active; Tb hexokinase: -1; Dynein transport: -0.87

What do the screens show for `CCCCC[C@H](O)/C=C/[C@@H]1[C@@H](C/C=C\CCCC(=O)O)[C@@H](O)C[C@H]1O`?
HKDC1 inh: -7; PERK inh: -2; HSV augment: inactive; Autophagy mod: inactive; Tb hexokinase: 7; Dynein transport: 0.61

Results for CC1=C(C(=O)N2CCOCC2)C(c2ccc(OC(F)F)cc2)NC(=S)N1c1ccccc1 (configuration not stated) ?
HKDC1 inh: -5; PERK inh: 1; HSV augment: inactive; Autophagy mod: active; Tb hexokinase: 5; Dynein transport: 0.31

How did COC(=O)C1=C(NC(=O)c2ccc(Br)cc2)CCS1 do in these assays?
HKDC1 inh: -4; PERK inh: 2; HSV augment: inactive; Autophagy mod: inactive; Tb hexokinase: 0; Dynein transport: 1.1

What do the screens show for `Clc1ccc(/C=N/c2c(-c3ccc(Cl)cc3)nc3n2CCS3)cc1`?
HKDC1 inh: 1; PERK inh: 1; HSV augment: inactive; Autophagy mod: active; Tb hexokinase: -14; Dynein transport: 0.16

Results for CC(=O)Nc1ccc(NS(=O)(=O)c2ccccc2)cc1 ?
HKDC1 inh: -10; PERK inh: 0; HSV augment: inactive; Autophagy mod: active; Tb hexokinase: -5; Dynein transport: -1.5

What do the screens show for `CC1CCN(C(=O)CN2C(=O)c3cccc4cccc(c34)C2=O)CC1`?
HKDC1 inh: -3; PERK inh: 0; HSV augment: inactive; Autophagy mod: inactive; Tb hexokinase: -24; Dynein transport: -0.44

Results for O=C(NNC(=S)NC(=O)c1ccccc1[N+](=O)[O-])c1ccccc1[N+](=O)[O-] ?
HKDC1 inh: -14; PERK inh: 0; HSV augment: inactive; Autophagy mod: inactive; Tb hexokinase: -8; Dynein transport: 0.73

Results for COC(=O)CSC(C)C(=O)Nc1nnc(C(C)C)s1 (configuration not stated) ?
HKDC1 inh: -5; PERK inh: 0; HSV augment: inactive; Autophagy mod: active; Tb hexokinase: 2; Dynein transport: -0.16

How did CCCCCCN(C(=O)CCCCCN1C(=O)NC(c2ccc(-c3ccccc3)cc2)C(C(=O)OCc2ccccc2)=C1C)C(C)C(=O)NCCCC (configuration not stated) do in these assays?
PERK inh: 2; Autophagy mod: active; Tb hexokinase: 38; Dynein transport: 0.5

What do the screens show for `Cc1cccc(OCCN2CSC(=S)N(C)C2)c1`?
HKDC1 inh: 1; PERK inh: 0; HSV augment: inactive; Autophagy mod: active; Tb hexokinase: 3; Dynein transport: -0.88

How did CCOC(=O)C1CCN(C(=O)C2CCN(S(=O)(=O)N3CCC4(CC3)OCCO4)CC2)CC1 do in these assays?
HKDC1 inh: -3

What do the screens show for `O=C1C=C(Nc2ccccc2)c2ccccc2C1=O`?
HKDC1 inh: 25; PERK inh: 2; HSV augment: inactive; Autophagy mod: inactive; Tb hexokinase: -11; Dynein transport: -0.16

Results for Cc1nn(CC#N)c(=O)n1-c1ccc(Cl)cc1 ?
HKDC1 inh: -2; PERK inh: 1; HSV augment: inactive; Autophagy mod: active; Tb hexokinase: 3; Dynein transport: -0.16

What do the screens show for `CC(C)c1ccc(CN2CCSCC2)cc1`?
HKDC1 inh: -2

Results for COc1cccc(/C(O)=C/c2nc3ccc(C(=O)NCCc4cccc(C)c4)cc3[nH]c2=O)c1 ?
HKDC1 inh: -5; PERK inh: 0; HSV augment: inactive; Autophagy mod: active; Tb hexokinase: -8; Dynein transport: -2.2

What do the screens show for `C=CC[C@@H](CC(=O)NCCO)C(=O)NC[C@H](OC(=O)[C@@H](CC=C)Cc1ccc(F)cc1)c1ccccc1`?
HKDC1 inh: -1

Results for COC(=O)c1sc2cc([N+](=O)[O-])cc(SCC(C)C)c2c1N ?
HKDC1 inh: 11; PERK inh: 1; HSV augment: inconclusive; Autophagy mod: active; Tb hexokinase: 5; Dynein transport: -0.53

Results for Cc1cc2nnc(SCC(=O)NCc3ccco3)n2c2ccccc12 ?
HKDC1 inh: 7

What do the screens show for `CC1(C)CC(=O)C(CC2=C(O)CC(C)(C)CC2=O)=C(O)C1`?
HKDC1 inh: -9; PERK inh: 0; HSV augment: inactive; Autophagy mod: active; Tb hexokinase: -2; Dynein transport: 0.71

Results for COc1cc(OC)c(OC)cc1/C=N/NC(=S)NCCN1CCOCC1 ?
HKDC1 inh: -8; PERK inh: 0; HSV augment: inactive; Autophagy mod: active; Tb hexokinase: -25; Dynein transport: -0.32

Results for Oc1ccc(Nc2nc(-c3ccccc3)nc3ccccc23)cc1 ?
HKDC1 inh: 0

How did COCCn1c(SCC(=O)c2ccc(F)cc2)nnc1C(C)C do in these assays?
HKDC1 inh: -2; PERK inh: 0; HSV augment: inactive; Autophagy mod: active; Tb hexokinase: 0; Dynein transport: 0.75
